Laboratory results taken from ChEMBL document CHEMBL3817843, “Understanding Oxadiazolothiazinone Biological Properties: Negative Inotropic Activity versus Cytochrome P450-Mediated Metabolism” (J Med Chem, 2016).
pEC50, pIC50: −log10 of the molar value.

How the values were obtained:
Aorta [1] = experiment: Vasorelaxant activity in potassium depolarized guinea pig aorta assessed as inhibition of calcium-induced contraction at 10^-4 M after 30 mins; type: functional, Cavia porcellus; design: scale not given: the % may be the effect or the level left
In short: (§1)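 Guinea pig aortic strips depolarized with K+ (80 mM). Calcium-induced contraction measured; inhibition expressed as percent change from control, n = 3−5.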

[2] = Relaxant activity in potassium depolarized guinea pig ileum longitudinal smooth muscle assessed as inhibition of calcium-induced contraction after 30 mins; type: functional, tissue-based; settings: Cavia porcellus, 0.5 h
Left cardiac atrium [3] = experiment: Negative inotropic activity in potassium depolarized guinea pig left atrium assessed as reduction in developed tension at 50 uM after 30 mins; type: functional, Cavia porcellus; design: scale not given: the % may be the effect or the level left
[4] = Relaxant activity in potassium depolarized guinea pig ileum longitudinal smooth muscle assessed as inhibition of calcium-induced contraction at 50 uM after 30 mins; type: functional, Cavia porcellus; design: scale not given: the % may be the effect or the level left
Left cardiac atrium [5] = experiment: Negative inotropic activity in potassium depolarized guinea pig left atrium assessed as reduction in developed tension after 30 mins; type: functional; settings: Cavia porcellus, 0.5 h
In short: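 Guinea pig left atria electrically driven at 1 Hz. EC50 taken from log concentration−response curves by Litchfield and Wilcoxon probit analysis, n = 6−7. Not calculated when the maximum effect was below 50%.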

Right cardiac atrium [6] = experiment: Negative chronotropic activity in potassium depolarized guinea pig right atrium assessed as reduction in atrial rate at 50 uM after 30 mins; type: functional, Cavia porcellus; design: scale not given: the % may be the effect or the level left
Right cardiac atrium [7] = experiment: Negative chronotropic activity in potassium depolarized guinea pig right atrium assessed as reduction in atrial rate at 10^-4 M after 30 mins; type: functional, Cavia porcellus; design: scale not given: the % may be the effect or the level left
Aorta [8] = experiment: Vasorelaxant activity in potassium depolarized guinea pig aorta assessed as inhibition of calcium-induced contraction at 50 uM after 30 mins; type: functional, Cavia porcellus; design: scale not given: the % may be the effect or the level left; in short: as §1
Cytochrome P450 2D6 = Cytochrome P450 2D6 (Homo sapiens, UniProt P10635); experiment: Inhibition of CYP2D6 in human liver microsomes using dextromethorphan as substrate after 10 mins by LC-MS analysis
Cytochrome P450 1A2 = molecular target: T1, Cytochrome P450 1A2 (Homo sapiens, UniProt P05177); experiment: Inhibition of CYP1A2 in human liver microsomes using phenacetin as substrate after 30 mins by LC-MS analysis
T1 sequence (P05177 whole entry): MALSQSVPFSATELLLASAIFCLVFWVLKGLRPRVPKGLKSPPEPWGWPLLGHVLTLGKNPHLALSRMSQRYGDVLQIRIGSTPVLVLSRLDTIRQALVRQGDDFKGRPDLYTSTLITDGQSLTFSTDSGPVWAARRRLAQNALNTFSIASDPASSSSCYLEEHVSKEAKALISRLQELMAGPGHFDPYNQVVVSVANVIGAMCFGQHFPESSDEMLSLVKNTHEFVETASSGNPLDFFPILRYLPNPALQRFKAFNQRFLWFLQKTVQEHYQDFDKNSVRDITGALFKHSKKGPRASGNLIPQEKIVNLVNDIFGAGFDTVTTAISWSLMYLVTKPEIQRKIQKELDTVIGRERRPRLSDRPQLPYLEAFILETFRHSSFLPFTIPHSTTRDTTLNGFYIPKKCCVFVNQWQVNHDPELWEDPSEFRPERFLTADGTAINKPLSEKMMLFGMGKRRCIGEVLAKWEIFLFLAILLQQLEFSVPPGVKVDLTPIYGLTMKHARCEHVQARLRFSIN

Cytochrome P450 2C9 = Cytochrome P450 2C9 (Homo sapiens, UniProt P11712); experiment: Inhibition of CYP2C9 in human liver microsomes using tolbutamide as substrate after 20 mins by LC-MS analysis
Cytochrome P450 2C19 = Cytochrome P450 2C19 (Homo sapiens, UniProt P33261); experiment: Inhibition of CYP2C19 in human liver microsomes using (S)-mephenytoin as substrate after 40 mins by LC-MS analysis
Cytochrome P450 3A4 [9] = molecular target: T2, Cytochrome P450 3A4 (Homo sapiens, UniProt P08684); experiment: Inhibition of CYP3A4 in human liver microsomes using testosterone as substrate after 5 mins by LC-MS analysis
Liver microsome = experiment: Stability in human liver microsomes at 1 uM after 2 to 60 mins by LC-MS analysis in absence of NADPH
Cytochrome P450 3A4 [10] = molecular target: T2, Cytochrome P450 3A4; experiment: Inhibition of CYP3A4 in human liver microsomes using midazolam as substrate after 4 mins by LC-MS analysis
Left cardiac atrium [11] = experiment: Negative inotropic activity in potassium depolarized guinea pig left atrium assessed as reduction in developed tension at 10^-5 M after 30 mins; type: functional, Cavia porcellus; design: scale not given: the % may be the effect or the level left
Right cardiac atrium [12] = experiment: Negative chronotropic activity in potassium depolarized guinea pig right atrium assessed as reduction in atrial rate at 10^-6 M after 30 mins; type: functional, Cavia porcellus; design: scale not given: the % may be the effect or the level left
[13] = Half life in human liver microsomes assessed as CYP-mediated compound degradation at 1 uM by LC-MS analysis
in vitro = settings: human, liver microsomes
Left cardiac atrium [14] = experiment: Negative inotropic activity in potassium depolarized guinea pig left atrium assessed as reduction in developed tension at 10^-4 M after 30 mins; type: functional, Cavia porcellus; design: scale not given: the % may be the effect or the level left
[15] = Relaxant activity in potassium depolarized guinea pig ileum longitudinal smooth muscle assessed as inhibition of calcium-induced contraction at 10^-4 M after 30 mins; type: functional, Cavia porcellus; design: scale not given: the % may be the effect or the level left
Left cardiac atrium [16] = experiment: Negative inotropic activity in potassium depolarized guinea pig left atrium assessed as reduction in developed tension at 5 uM after 30 mins; type: functional, Cavia porcellus; design: scale not given: the % may be the effect or the level left

T2 sequence (P08684 whole entry): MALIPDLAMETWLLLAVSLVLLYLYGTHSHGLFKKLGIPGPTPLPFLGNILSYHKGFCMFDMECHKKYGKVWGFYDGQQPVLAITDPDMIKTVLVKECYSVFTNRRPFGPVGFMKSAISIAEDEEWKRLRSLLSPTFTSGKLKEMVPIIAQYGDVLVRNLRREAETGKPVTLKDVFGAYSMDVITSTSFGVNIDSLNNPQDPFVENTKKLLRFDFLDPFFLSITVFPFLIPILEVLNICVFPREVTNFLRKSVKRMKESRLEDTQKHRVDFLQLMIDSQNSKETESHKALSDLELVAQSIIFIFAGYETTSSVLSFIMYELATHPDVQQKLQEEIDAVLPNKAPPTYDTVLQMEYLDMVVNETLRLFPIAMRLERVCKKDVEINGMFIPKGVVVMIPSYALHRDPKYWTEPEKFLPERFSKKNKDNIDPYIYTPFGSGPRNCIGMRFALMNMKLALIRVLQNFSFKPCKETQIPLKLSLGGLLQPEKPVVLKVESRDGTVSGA
Chain of Cytochrome P450 2D6 (P10635 whole entry): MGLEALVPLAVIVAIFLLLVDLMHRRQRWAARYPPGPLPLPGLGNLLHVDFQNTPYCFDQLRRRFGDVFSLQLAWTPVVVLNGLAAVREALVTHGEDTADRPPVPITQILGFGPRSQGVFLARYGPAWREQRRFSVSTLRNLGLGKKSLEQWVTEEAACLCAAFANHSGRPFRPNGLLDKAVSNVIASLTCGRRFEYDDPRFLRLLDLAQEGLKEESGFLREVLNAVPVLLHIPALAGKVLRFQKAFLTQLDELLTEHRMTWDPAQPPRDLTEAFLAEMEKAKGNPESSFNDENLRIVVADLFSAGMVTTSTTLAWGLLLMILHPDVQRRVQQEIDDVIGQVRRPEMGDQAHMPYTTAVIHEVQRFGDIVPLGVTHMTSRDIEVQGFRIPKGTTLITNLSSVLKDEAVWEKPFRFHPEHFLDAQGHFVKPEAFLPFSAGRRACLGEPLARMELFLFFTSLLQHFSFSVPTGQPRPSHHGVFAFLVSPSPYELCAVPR
Chain of Cytochrome P450 2C9 (P11712 whole entry): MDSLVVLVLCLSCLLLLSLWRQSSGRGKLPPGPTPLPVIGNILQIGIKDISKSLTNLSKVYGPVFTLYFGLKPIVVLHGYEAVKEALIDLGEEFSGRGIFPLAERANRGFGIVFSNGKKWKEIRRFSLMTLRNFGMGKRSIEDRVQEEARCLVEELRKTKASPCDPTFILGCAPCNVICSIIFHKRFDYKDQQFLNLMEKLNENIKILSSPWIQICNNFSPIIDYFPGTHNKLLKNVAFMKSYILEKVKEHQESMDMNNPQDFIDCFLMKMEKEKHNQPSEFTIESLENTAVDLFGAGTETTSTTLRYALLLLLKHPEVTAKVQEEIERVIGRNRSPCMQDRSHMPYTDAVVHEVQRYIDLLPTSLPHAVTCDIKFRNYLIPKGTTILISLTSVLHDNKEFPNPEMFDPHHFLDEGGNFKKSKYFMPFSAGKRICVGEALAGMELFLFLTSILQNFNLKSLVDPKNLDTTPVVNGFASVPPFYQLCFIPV
Chain of Cytochrome P450 2C19 (P33261 whole entry): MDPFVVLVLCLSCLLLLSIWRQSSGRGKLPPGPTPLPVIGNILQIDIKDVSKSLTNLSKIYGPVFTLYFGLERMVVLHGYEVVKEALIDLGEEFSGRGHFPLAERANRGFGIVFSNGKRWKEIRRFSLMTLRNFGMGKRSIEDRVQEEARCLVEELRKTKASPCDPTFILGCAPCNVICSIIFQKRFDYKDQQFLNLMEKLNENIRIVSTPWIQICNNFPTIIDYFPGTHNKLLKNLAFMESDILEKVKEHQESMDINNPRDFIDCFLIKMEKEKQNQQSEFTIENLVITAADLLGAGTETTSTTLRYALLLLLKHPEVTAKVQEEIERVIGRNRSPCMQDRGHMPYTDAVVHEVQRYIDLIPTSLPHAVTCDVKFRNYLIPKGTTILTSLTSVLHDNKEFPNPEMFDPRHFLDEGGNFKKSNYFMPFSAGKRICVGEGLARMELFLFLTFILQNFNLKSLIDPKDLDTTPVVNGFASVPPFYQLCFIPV

Row | SMILES | Activity (Aorta [1]) | pIC50 [2] | Activity (Left cardiac atrium [3]) | pEC50 (Left cardiac atrium [5]) | Activity (Right cardiac atrium [6]) | Activity (Right cardiac atrium [7]) | pIC50 (Cytochrome P450 2D6) | pIC50 (Cytochrome P450 1A2) | pIC50 (Cytochrome P450 2C9) | pIC50 (Cytochrome P450 2C19) | pIC50 (Cytochrome P450 3A4 [9]) | Stability (Liver microsome) | also measured
1 | COc1cccc(C2(OC(C)C)SC=C(C)n3c2noc3=O)c1 (centres undefined) | 36% | 5.45 | 84% | 7.19 | 2% | – | – | – | – | – | – | – | Activity [4]: 98%
2 | O=c1onc2n1-c1ccccc1SC2(OCC1CCCCC1)c1ccccc1 (centres undefined) | 3% | – | 86% | 6.55 | – | 6% | – | – | – | – | – | – | –
3 | COc1cccc(C2(O)SC=C(C)n3c2noc3=O)c1 (centres undefined) | – | – | 86% | 6.31 | 16% | – | – | – | – | – | – | – | Activity (Aorta [8]): 10%
4 | COc1ccccc1C1(OCC2CCCCC2)SC=C(C)n2c1noc2=O (centres undefined) | 17% | – | 89% | 6.32 | 22% | – | – | – | – | – | – | – | –
5 | O=c1onc2n1-c1ccccc1SC2(OCC(F)(F)F)c1ccc(Br)cc1 (centres undefined) | – | – | – | – | – | – | < 4.70 | < 4.70 | < 4.70 | 4.97 | < 4.70 | Stable | pIC50 (Cytochrome P450 3A4 [10]): < 4.70
6 | COc1ccc(C2(OC(C)C)SC=C(C)n3c2noc3=O)cc1 (centres undefined) | 11% | – | – | 6.37 | 14% | – | – | – | – | – | – | – | Activity (Left cardiac atrium [11]): 69%
7 | CC(C)OC1(c2ccccc2)Sc2ccccc2-n2c1noc2=O (centres undefined) | 7% | – | 69% | 6.39 | – | 13% | – | – | – | – | – | – | –
8 | CCOC1(c2ccccc2)SC=C(C)n2c1noc2=O (centres undefined) | 32% | 4.93 | – | 6.66 | – | – | 4.77 | < 4.70 | < 4.70 | 5.32 | 4.72 | Stable | Activity (Right cardiac atrium [12]): 11%; half-life at 1 µM [13]: 20 min; microsomal CLint at 1 µM (in vitro): 86 µL/min/mg; Activity (Left cardiac atrium [11]): 86%; Activity [4]: 89%; pIC50 (Cytochrome P450 3A4 [10]): < 4.70
9 | COc1cccc(C2(OCC3CCCCC3)SC=C(C)n3c2noc3=O)c1 (centres undefined) | 20% | – | 83% | 6.19 | 4% | – | – | – | – | – | – | – | –
10 | CC1=CSC(OC(C)C)(c2ccccc2)c2noc(=O)n21 (centres undefined) | 39% | 5.32 | – | 5.92 | – | – | – | – | – | – | – | – | Activity (Right cardiac atrium [12]): 25%; Activity (Left cardiac atrium [14]): 82%; Activity [4]: 97%
11 | O=c1onc2n1C=CSC2(O)c1ccccc1 (centres undefined) | – | – | 74% | – | 14% | – | – | – | – | – | – | – | Activity (Aorta [8]): 11%
12 | CC1=CSC(OCC2CCCCC2)(c2ccccc2)c2noc(=O)n21 (centres undefined) | 14% | – | – | 6.06 | – | 2% | – | – | – | – | – | – | Activity (Left cardiac atrium [14]): 56%
13 | COc1ccc(C2(OCC(F)(F)F)Sc3ccccc3-n3c2noc3=O)cc1 (centres undefined) | 6% | 4.99 | – | 7.02 | – | 19% | < 4.70 | < 4.70 | < 4.70 | 4.77 | < 4.70 | Stable | Activity (Left cardiac atrium [14]): 82%; half-life at 1 µM [13]: 23 min; microsomal CLint at 1 µM (in vitro): 76 µL/min/mg; Activity [15]: 66%; pIC50 (Cytochrome P450 3A4 [10]): < 4.70
14 | CC1=CSC(OCC(F)(F)F)(c2ccc(Br)cc2)c2noc(=O)n21 (centres undefined) | – | – | – | – | – | – | 5.15 | 5.30 | 5.18 | 6.00 | < 4.70 | Stable | half-life at 1 µM [13]: > 250 min; microsomal CLint at 1 µM (in vitro): < 7 µL/min/mg; pIC50 (Cytochrome P450 3A4 [10]): < 4.70
15 | CCOC1(c2ccc(OC)cc2)Sc2ccccc2-n2c1noc2=O (centres undefined) | 11% | – | – | 6.64 | – | 19% | < 4.70 | < 4.70 | 4.93 | 5.44 | < 4.70 | Stable | half-life at 1 µM [13]: 13 min; microsomal CLint at 1 µM (in vitro): 135 µL/min/mg; Activity (Left cardiac atrium [11]): 73%; pIC50 (Cytochrome P450 3A4 [10]): < 4.70
16 | CCOC1(c2ccccc2)Sc2ccccc2-n2c1noc2=O (centres undefined) | 14% | – | – | 6.68 | 7% | – | < 4.70 | < 4.70 | 4.72 | 5.21 | < 4.70 | Stable | Activity (Left cardiac atrium [11]): 88%
17 | COc1ccc(C2(OCC3CCCCC3)SC=C(C)n3c2noc3=O)cc1 (centres undefined) | 21% | – | – | 6.18 | – | 3% | – | – | – | – | – | – | Activity (Left cardiac atrium [14]): 80%
18 | COc1cccc(C2(OCC(F)(F)F)SC=C(C)n3c2noc3=O)c1 (centres undefined) | 40% | 4.91 | – | 6.49 | – | 9% | – | – | – | – | – | – | Activity (Left cardiac atrium [11]): 72%; Activity [15]: 95%
19 | CC1=CSC(OCC(F)(F)F)(c2ccccc2)c2noc(=O)n21 (centres undefined) | 28% | 5.01 | – | 6.85 | – | 6% | 4.78 | < 4.70 | 4.74 | 5.62 | < 4.70 | Stable | Activity [15]: 95%; Activity (Left cardiac atrium [16]): 79%; pIC50 (Cytochrome P450 3A4 [10]): < 4.70
20 | COc1ccc(C2(O)SC=C(C)n3c2noc3=O)cc1 (centres undefined) | – | – | 76% | 6.28 | 12% | – | – | – | – | – | – | – | Activity (Aorta [8]): 18%
21 | O=c1onc2n1-c1ccccc1SC2(O)c1ccccc1 (centres undefined) | 21% | – | 97% | 5.89 | 10% | – | – | – | – | – | – | – | –
22 | O=c1onc2n1-c1ccccc1SC2(OCC(F)(F)F)c1ccccc1 (centres undefined) | 6% | 4.84 | 75% | 6.41 | – | 13% | – | – | – | – | – | – | Activity [15]: 75%
